Only some compounds are listed: those with a hit (about 2.9% of all), similar ones and a draw of the others.
SF1 activator – activators of human SF-1, primary screen, cell-based, CHO-K1, Gal4-SF-1 LBD, luciferase luminescence. actives 1.9% (n = 65,000). activation, % at 10 µM. Steroidogenic factor 1 (Homo sapiens), Q13285. CHO-K1 Gal4-SF-1 LBD luciferase reporter; % increase over DMSO SF-1-specific signal;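 active means activation above the mean activation of all tested compounds plus 3 SD, cut at about 50% in these data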
Target sequence (Q13285 whole entry, looked up, the tested form may be a part): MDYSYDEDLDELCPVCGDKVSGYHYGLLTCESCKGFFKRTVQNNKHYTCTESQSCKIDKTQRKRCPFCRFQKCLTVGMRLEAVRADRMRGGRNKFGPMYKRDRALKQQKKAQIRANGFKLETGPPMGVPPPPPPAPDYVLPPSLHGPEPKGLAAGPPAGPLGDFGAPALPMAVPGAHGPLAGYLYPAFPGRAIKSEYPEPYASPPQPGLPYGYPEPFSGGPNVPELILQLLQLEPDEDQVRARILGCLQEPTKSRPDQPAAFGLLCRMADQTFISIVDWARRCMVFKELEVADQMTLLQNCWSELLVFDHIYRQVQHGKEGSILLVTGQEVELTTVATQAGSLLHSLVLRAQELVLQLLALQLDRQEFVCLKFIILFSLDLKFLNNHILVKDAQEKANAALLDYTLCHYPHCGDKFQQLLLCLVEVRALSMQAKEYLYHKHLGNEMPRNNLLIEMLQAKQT
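Assay system: CHO-K1 cells co-transfected with Gal4 DBD–human SF-1 LBD, 5xGal4 luciferase reporter / Input: 4,000 cells per well / Incubation: 20 h compound exposure at 37 °C after 1 h cell settling / Detection: SteadyLite luciferase luminescence / Control set: DMSO negative control and −SF1 background wells / Replication: one test per compound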
HEK293 NFkB inh – inhibitors of PMA/ionomycin-induced NF-kB reporter, primary screen, antigen receptor NF-kB inhibitor project, cell-based, HEK-293 luciferase reporter, luminescence. HEK-293 NF-kB luciferase reporter. inhibition, % at 3 µM. actives 0.21% (n = 62,000). AID 465, 2006;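 active means inhibition above the mean of all tested compounds plus 3 SD, cut at about 40% in these data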;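 further: 0% = stimulated DMSO wells and 100% = 10 µM reference inhibitor 5653914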
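Signal: luciferase luminescence; Material: HEK-293 cells with stable firefly luciferase reporter driven by four HIV NF-kB elements; Probe or stimulus: PMA with ionomycin; Replication: tested once; Times: 1 h compound pretreatment, then 16 h stimulation at 37 °C, 5% CO2; Benchmarks: DMSO and 10 µM reference inhibitor; Evaluation: per-plate % inhibition versus controls.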
Jurkat viability – cytotoxicity toward Jurkat T cells, primary screen, cytotoxicity control, cell-based, Jurkat E6.1, 60K MLSMR library | AID 463, 2006 | Jurkat E6.1 viability, ATP luminescence, 48 h | inhibition, % at 4 µM | actives 1.2% (n = 56,000);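 active means inhibition above the mean inhibition of all tested compounds plus 3 SD, cut at about 28% in these data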
RORA act – activators of orphan receptor RORA, primary screen, cell-based, luminescence | CHO-K1 Gal4-RORA LBD luciferase reporter; percent increase over mock-subtracted basal signal | activation, % at 10 µM | actives 1.5% (n = 65,000) | AID 560, 2006;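 active means activation above the mean of all tested compounds plus 3 SD, cut at about 49% in these data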;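 further: 0% = DMSO-treated RORA cells and 100% = added signal equal to DMSO minus mock-transfected cells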
MT1-MMP txn act – MT1-MMP promoter reporter activation – cell-based, luciferase luminescence, primary screen; HT1080 MT1-MMP promoter luciferase reporter, overnight; stronger effect = higher value; activation factor at 10 µM; actives 0.16% (n = 86,000); AID 750, 2007;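 active means activation factor of at least 2 for MT1-MMP transcription at 10 µM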
The depositor's hits bear a star; nt = no result shown.

SMILES	SF1 activator	HEK293 NFkB inh	Jurkat viability	RORA act	MT1-MMP txn act
O=C(Nc1ccc(SC(F)F)cc1)c1ccc2nccnc2c1	-18	-3	32*	-24	1.8
COc1cc2cc(CN(Cc3nnnn3Cc3ccccc3)CC3CCCO3)c(=O)[nH]c2cc1OC (centres undefined)	0	15	nt	-20	1
Cc1ccc2nc(SCC(=O)N3CCCC3)[nH]c2c1	53*	-29	-6	74*	0.9
O=C(O)c1cccc(OCc2ccccc2Cl)c1	80*	-8	8	24	1.3
CCOc1ccc2nc(N3CCC(C(=O)N4CCN(c5ncccn5)CC4)CC3)sc2c1	18	9	-3	70*	1.2
CN(C)/C=C1\C(=O)Nc2ccccc21	nt	nt	nt	nt	1.3
COC(=O)c1[nH]c2c(c1C)C(=O)CC(c1cc(OC)ccc1OC)C2 (centres undefined)	21	11	82*	43	1.1
CCOC(=O)CC(=O)CSc1nc2c(cc1C#N)CCCCC2	59*	nt	nt	19	1.5
Clc1ccc(-n2ncc3c(NCCCn4ccnc4)ncnc32)cc1	47	nt	nt	12	1.8
COC(=O)CNC(=O)C1(C)C=CC2(CCCCC2)N1C(=O)OC (centres undefined)	nt	nt	nt	nt	1
CCOc1ccc(NC(=O)c2ccccc2CO)cc1	71*	-15	-1	51*	1.6
O=C(Cn1c(CC(=O)N2CCCC2)nc2ccccc21)NCc1ccccc1	-5	22	-2	-3	1.1
Cn1c(=O)oc2cc(S(=O)(=O)N3CCCc4ccccc43)ccc21	34	8	91*	26	1.1
COc1cccc(-c2nc(-c3ccccc3)no2)c1	-9	-38	-5	14	0.8
CC(=O)Nc1cccc(Oc2cc(C#N)c(C#N)cc2N2CCCCCC2)c1	-18	13	-1	-16	1.2
CCC(=O)Nc1nnc(-c2ccco2)o1	4	3	-4	4	1.1
CCOC(=O)c1ccc(NC(=O)C2CCN(S(=O)(=O)CC)CC2)cc1	0	7	0	0	1.1
Cc1cc(C(=O)N2CCN(c3cccc(Cl)c3)CC2)c(C)o1	-4	11	75*	-5	1.1
COc1ccc(OC)c(N=c2oc3cc(O)ccc3cc2C(N)=O)c1	43	3	-4	68*	1
Clc1ccccc1OCCn1cnc2ccccc21	-8	-3	6	51*	1.3
O=C(CSc1nnc(Cn2nnc3ccccc32)o1)N(Cc1ccc(F)cc1)c1ccccc1	-33	19	98*	-71	1.1
O=C(Nc1cccc(F)c1)c1ccc2c(c1)OCO2	62*	-25	-5	31	1.1
COC(=O)c1c(-c2cccnc2)csc1NC(=O)c1cc(C)on1	80*	-32	-4	57*	1.6
CCOc1ccccc1-c1nc(SCC(=O)O)n[nH]1	3	-5	-2	2	1.3
COc1cccc(/C=N/n2c(C)c3c(C)nnc(C)c3c2C)c1O	-3	18	-3	-15	nt
SMILES	SF1 activator	HEK293 NFkB inh	Jurkat viability	RORA act	MT1-MMP txn act
CN1CCN(Cc2cc(COCc3ccccc3)c3cccnc3c2O)CC1	-43	30	36*	-25	0.6
O=C(NCCC1=CCCCC1)c1ccc(CN2CCOCC2)cc1	40	-24	2	96*	1.6
Cc1c(/C=C/C(=O)c2ccc(Cl)s2)cnn1C	nt	nt	nt	nt	2.4*
O=c1c2c3c(sc2nc2n1CCCCC2)CCCC3	60*	-15	7	106*	1.7
CS(=O)(=O)N1CCc2cc(S(=O)(=O)Nc3ccc4c(c3)OCCO4)ccc21	-18	26	28*	-35	0.9
CC(C)(C)c1ccc(-c2nc(-c3ccncc3)no2)cc1	11	-82	10	31	nt
CCc1cc2c(=O)c(-c3cscn3)coc2cc1OC	39	-10	-3	52*	1.5
O=C(Nc1ccc(-c2noc(CCc3ccccc3)n2)cc1)c1ccco1	23	-8	8	72*	1.3
COc1ccc(CC(=O)NCCN2CCCC2)cc1	nt	nt	nt	nt	2.4*
CCCN(CCC)C(=O)Cc1coc2ccc3ccccc3c12	nt	nt	nt	nt	1.2
COC(=O)[C@@]1(Cc2ccc(F)cc2)[C@H]2c3cc(C(=O)N(C)C)n(CCCNc4ncc(C(F)(F)F)cc4Cl)c3C[C@H]2CN1C(=O)c1ccccc1	nt	nt	nt	nt	1.1
Cc1c(C)n(C(=O)CSc2ncn[nH]2)c2ccccc12	4	5	0	-1	1.1
Cc1nc2sccn2c1-c1nc(C2CC2)c(C(=O)c2ccc3c(c2)NC(=O)CO3)s1	-16	12	7	-17	1
CCCCNc1ncnc2c1cnn2-c1ccc(Cl)cc1	90*	-16	86*	109*	1.6
COc1ccc(N2CCN(C(c3ccccc3)c3sc4nc(C)nn4c3O)CC2)cc1 (centres undefined)	7	20	2	8	1
CCOc1ccc(-c2nc(-c3ccccc3)no2)cc1OCC	84*	-9	-10	49*	1.5
CCOC(=O)Nc1ccc(OC)cc1S(=O)(=O)N1CCCCC1	0	10	2	-5	1.1
CCOC(=O)c1cccc(NC(=O)CSc2nc3cccnc3n2C)c1	-6	25	27	-2	0.9
Cn1cccc1C(=O)OCc1csc(-c2ccccc2)n1	6	-52	-7	59*	0.6
COCCOC(=O)c1c(C)oc2ccc(OC(=O)c3ccc4c(c3)OCO4)cc12	-3	4	1	-17	1.2
O=C(Nc1cccc(-c2cnc3ccccc3n2)c1)c1ccco1	55*	-8	-2	61*	1
Cc1ccc(C2CC(c3cccs3)n3nc(N)nc3N2)cc1 (centres undefined)	-7	nt	nt	-8	1
CCOc1ccc(NC(=O)c2ccccc2OC)cc1	73*	-19	1	49*	1.6
COc1cc(NC(=O)C(C)C)ccc1NC(=O)c1ccco1	54*	-23	-1	44	1.1
O=C(COc1ccc(Cl)cc1Cl)Nc1ccc(Cl)cn1	31	-44	-7	30	0.9
CN(C)c1ccc(Nc2nc(-c3cccnc3)cs2)cc1	14	-30	0	10	2*
CCn1c(SCC(N)=O)nnc1-c1ccco1	-3	8	-13	-1	1.4
O=C1N/C(=C\c2ccccc2)c2ccccc21	63*	19	81*	51*	1.3

Source: PubChem BioAssay
